The RNAGym collection of RNA variant scans (doi:10.1126/science.aae0568)
Variants at the floor of the assay were thinned out.

B1: tRNA (parent)
chain: GUUCCGUUGGCGUAAUGGUAACGCGUCUCCCUCCUAAGGAGAAGACUGCGGGUUCGAGUCCCGUACGGAACG

Variants of: B1
Experiment: yeast fitness relative to wild type (ratio to wild type); higher = fitter; tRNA-Arg(CCU), competitive growth, 37 C, YPD
Procedure, shortened: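 Variants of the tRNA-Arg(CCU) gene were chemically synthesised with a 3% per-site mutation rate across 69 sites and placed at the native genomic locus in Saccharomyces cerevisiae. Six parallel replicates of the pooled strains were competed in YPD at 37°C for 24 hours, and gene amplicons from the start and end populations were read by 100-nucleotide paired-end sequencing. Darwinian fitness relative to wild type was derived from changes in genotype frequencies. Genotypes required ≥ 100 starting reads, and estimates < 0.5 were set to 0.5.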
A42U U64C showed a yeast fitness of 1.05.
Variant C4U C31A A36G G44C has a yeast fitness of 0.59.
Variant U2C C46U G50A has a yeast fitness of 0.737.
G23C C27A A45G G51C G68A gave a yeast fitness of 0.701.
In the case of A20U G38C A65G C66U, the yeast fitness is reported as ≤ 0.5.
With C5G C49U G63C the yeast fitness was ≤ 0.5.
With C24G C34U U47A the yeast fitness was ≤ 0.5.
For G12A C31U C55G G67C, the yeast fitness was ≤ 0.5.
Work on U32C A65C yielded a yeast fitness of 1.03.
In the case of U7G C34A G44C G51A C62A, the yeast fitness is reported as ≤ 0.5.
U7A A42U showed a yeast fitness of 0.696.
In the case of A36U A45G C49A C66U A70G, the yeast fitness is reported as ≤ 0.5.
In the case of C11U C55G C66U, the yeast fitness is reported as ≤ 0.5.
With A37G A40C C61G A69U the yeast fitness was ≤ 0.5.
In the case of C29G G56A A69U, the yeast fitness is reported as ≤ 0.5.
In the case of A14G U19C C31G A37U A65U, the yeast fitness is reported as ≤ 0.5.
For U2G U28G G68C, the yeast fitness was ≤ 0.5.
Work on U26C C55G yielded a yeast fitness of 0.59.
With G10C U35G A69C the yeast fitness was ≤ 0.5.
For U2C G9C U13C G68C, the yeast fitness was ≤ 0.5.
In the case of G12C C30G A37U G41A, the yeast fitness is reported as ≤ 0.5.
For A15C A20C G41C, the yeast fitness was ≤ 0.5.
C5U U16A C46A gave a yeast fitness of 1.07.
Work on G39C G52C yielded a yeast fitness of 0.635.
Work on C27U G44C A65U yielded a yeast fitness of 0.691.
With G56A C60U the yeast fitness was 0.845.
With C61G G67C the yeast fitness was 0.61.
Work on A20C C31U A42U yielded a yeast fitness of 0.643.
In the case of A14C A20C A42G G44A, the yeast fitness is reported as 0.633.
For C4U C24U A36C C49U, the yeast fitness was ≤ 0.5.
Variant U3C G9C C46U has a yeast fitness of 0.567.
With U16A C46A the yeast fitness was 0.92.
For U3A G18A, the yeast fitness was 0.661.
In the case of G23A C34U A43U G44C, the yeast fitness is reported as ≤ 0.5.
In the case of G10A U35C A42C A43C, the yeast fitness is reported as ≤ 0.5.
In the case of G10A A21G A65U A69C, the yeast fitness is reported as 0.777.
With C11G C24G G44C the yeast fitness was ≤ 0.5.
In the case of U32G C34A A40C C60U, the yeast fitness is reported as ≤ 0.5.
With C49G C61U the yeast fitness was 0.719.
Work on U19C A21U A43C C49U yielded a yeast fitness of 0.547.
With U3C C30G A43C C60G C66G A69G the yeast fitness was ≤ 0.5.
In the case of C24U A37U A65U A69C, the yeast fitness is reported as ≤ 0.5.
In the case of U19G C29A U54A, the yeast fitness is reported as ≤ 0.5.
G17C C29A showed a yeast fitness of 0.544.
With U2C U16A A42G the yeast fitness was 0.649.
For A14G G23A A40U A42C G58C, the yeast fitness was ≤ 0.5.
With G12A C62U G63A the yeast fitness was ≤ 0.5.
With C31G G44A the yeast fitness was 1.07.
In the case of C27G C30U A42U, the yeast fitness is reported as 0.651.
In the case of G17A U54C, the yeast fitness is reported as 0.67.
Variant U7C G41A A42C has a yeast fitness of 0.543.
With G10A A21C G52C the yeast fitness was ≤ 0.5.
Work on U8C G44C G48A G51A yielded a yeast fitness of 0.674.
Work on G9C A14G A70G yielded a yeast fitness of 0.746.
G10A A42U showed a yeast fitness of 0.805.
For U3A C4G G9A C11G U53A C66U, the yeast fitness was ≤ 0.5.
For C22A G23A C33U C34G C55U, the yeast fitness was ≤ 0.5.
With A15G C27A G51C the yeast fitness was ≤ 0.5.
In the case of U2C C31A, the yeast fitness is reported as 0.879.
In the case of U7G U32A C61G, the yeast fitness is reported as ≤ 0.5.
With C5U A14U C27G G38C G63A the yeast fitness was ≤ 0.5.
G9A A14C C27U C46U G52C gave a yeast fitness of 0.53.
For C49G U53C C55A G63A, the yeast fitness was ≤ 0.5.
C33U C46G C49U gave a yeast fitness of 0.632.
In the case of C5G C22A A43G, the yeast fitness is reported as 0.557.
With G6A U16C C22U A37U C49A C62U the yeast fitness was ≤ 0.5.
In the case of U7A U19A C29A, the yeast fitness is reported as ≤ 0.5.
For C22G C61G, the yeast fitness was 0.684.
For U3A C4A U16A C30G U53C C66A, the yeast fitness was ≤ 0.5.
Variant G23A U26G C61U A69C has a yeast fitness of 0.793.
A57G U64C showed a yeast fitness of 0.979.
Variant C24A C62G A70U has a yeast fitness of 0.562.
With C11U U47C G51C A70G the yeast fitness was 0.669.
In the case of C4U G23A C33G C49A U54G A65G, the yeast fitness is reported as ≤ 0.5.
In the case of C11U C24G C29U G50A G58C G63A C66U, the yeast fitness is reported as ≤ 0.5.
In the case of C4G A21G C22U U28A U35C, the yeast fitness is reported as ≤ 0.5.
Variant C29G A36U has a yeast fitness of 0.569.
With A15G G25C C31U A70U the yeast fitness was ≤ 0.5.
Variant C31G C61A has a yeast fitness of 0.65.
With U32C C34U U35C A45G U54A the yeast fitness was ≤ 0.5.
For G10C C24G C49U C66U, the yeast fitness was ≤ 0.5.
U3A A70U showed a yeast fitness of 0.86.
In the case of C11G C29G C31G U54C U64A, the yeast fitness is reported as ≤ 0.5.
C5G C55U G68C gave a yeast fitness of 0.506.
With C27U C46U A65U A70C the yeast fitness was 0.828.
For A20G A37U C46A, the yeast fitness was ≤ 0.5.
In the case of A43U C61A A65U, the yeast fitness is reported as ≤ 0.5.
C4U A15G A65U gave a yeast fitness of 0.69.
Variant C30G U53C has a yeast fitness of 0.632.
In the case of C5G U26C G44A C62A, the yeast fitness is reported as ≤ 0.5.
In the case of G39A G56A, the yeast fitness is reported as 0.914.
U35C C55G A57G showed a yeast fitness of 0.606.
With C29A A57U C62U the yeast fitness was ≤ 0.5.
For U7G C30A, the yeast fitness was 0.721.
A14G C22A showed a yeast fitness of 0.982.
Variant C29U U32A has a yeast fitness of 0.83.
For A65C A69C, the yeast fitness was 0.727.
With A20C C22G C34G G44A A65U the yeast fitness was 0.569.
With A40U A57G U64G the yeast fitness was ≤ 0.5.
G23C C33A A36U gave a yeast fitness of 0.529.
In the case of U19C A57G G58C, the yeast fitness is reported as 0.609.
For G25A C30A G38A A43G C46U A57U, the yeast fitness was 0.614.
With A40U A69U the yeast fitness was 1.04.
In the case of A42G C66G G67C, the yeast fitness is reported as ≤ 0.5.
In the case of U2G A14G A15U G25C C49U, the yeast fitness is reported as ≤ 0.5.
With C4G U7C U13G the yeast fitness was 0.537.
Variant C22A G23C C34U A36G A40U has a yeast fitness of 0.548.
With C4A C5U A20G U28A A37U C61U A69U the yeast fitness was ≤ 0.5.
Variant C46U G67A has a yeast fitness of 0.986.
In the case of G12C A20U C24U G51A G68C, the yeast fitness is reported as ≤ 0.5.
With C24U C33A U47C the yeast fitness was 0.516.
In the case of C5U U13C A15C, the yeast fitness is reported as ≤ 0.5.
With U2G U28G A45C G63C the yeast fitness was ≤ 0.5.
For C33G U54A, the yeast fitness was ≤ 0.5.
With U8A C11A C24U A40U the yeast fitness was ≤ 0.5.
With A14G C27G C34G A37U C62U the yeast fitness was ≤ 0.5.
C27U A36C showed a yeast fitness of 0.541.
With A14U A65G the yeast fitness was 0.559.
With A14U A65C the yeast fitness was 0.611.
With C30A C34A C49U the yeast fitness was ≤ 0.5.
Work on C5A C34U A40G yielded a yeast fitness of 0.727.
U13G U47A showed a yeast fitness of 0.976.
With U3C C24U C55G A70U the yeast fitness was ≤ 0.5.
For G63A A65G, the yeast fitness was 0.889.
G56C U59C showed a yeast fitness of 0.607.
With A21U U28G A69C the yeast fitness was 0.529.
With C4U C55G A65G the yeast fitness was ≤ 0.5.
For G10C A15C C46U, the yeast fitness was ≤ 0.5.
Variant C30A A69U has a yeast fitness of 0.963.
With C11G C34A G41C G51C G56A the yeast fitness was ≤ 0.5.
A14G A43C G50A showed a yeast fitness of 0.558.
In the case of C4G A43U, the yeast fitness is reported as 0.856.
In the case of U2C G12C C34A A40C, the yeast fitness is reported as ≤ 0.5.
For U3A C27G C31U C33U A42C C49U, the yeast fitness was ≤ 0.5.
Work on A40U A42C G67A yielded a yeast fitness of 0.534.
With C4A C29A A70C the yeast fitness was ≤ 0.5.
In the case of U8C A15U, the yeast fitness is reported as 0.849.
In the case of C4U A15G G23C A37U U47C A65U, the yeast fitness is reported as ≤ 0.5.
In the case of C5G C30U A42G, the yeast fitness is reported as 0.57.
Variant G9C C22U U47C has a yeast fitness of 0.694.
For C5G G12A G25A, the yeast fitness was 0.783.
C30A A40G A65G gave a yeast fitness of 0.967.
In the case of U7G G56C C60U G67C, the yeast fitness is reported as ≤ 0.5.
For C4U U26C A36C, the yeast fitness was ≤ 0.5.
With U16A C30A the yeast fitness was 0.912.
In the case of G17A C33A A36U G41A G48A, the yeast fitness is reported as ≤ 0.5.
Work on C22U G52A C55A yielded a yeast fitness of 0.579.
For U35A A36U A45C, the yeast fitness was 0.531.
With U7A C27U C66A the yeast fitness was ≤ 0.5.
Work on U3C U28C C33U A45U yielded a yeast fitness of 0.528.
Variant C4A C49U has a yeast fitness of 0.877.
With U3C G9A A65G the yeast fitness was 0.888.
U3A A45G G67C gave a yeast fitness of 0.628.
With A15C U59C the yeast fitness was 0.741.
Work on A14G A20U U35C G38A A43C yielded a yeast fitness of 0.635.
With A15U U28A C49U U59A C66A the yeast fitness was ≤ 0.5.
Work on A21C U54G C55G yielded a yeast fitness of 0.585.
With G12C C24G C30A A43C C60U C62A the yeast fitness was ≤ 0.5.
With G23A G56A the yeast fitness was 0.924.
In the case of C5G G10A C11G U16G C33G C61A, the yeast fitness is reported as ≤ 0.5.
In the case of C30A C62A, the yeast fitness is reported as 0.589.
In the case of C22G U47A C49U, the yeast fitness is reported as 0.638.
With C27U C34U U35C U47C U53G A69U the yeast fitness was ≤ 0.5.
In the case of U16A A45G G58A, the yeast fitness is reported as 0.591.
A20G G25A C66U showed a yeast fitness of 0.682.
Variant U2A A45C A65U has a yeast fitness of 0.624.
Variant G25A C29U A45U has a yeast fitness of 0.69.
